The values below come from ChEMBL document CHEMBL4261634, “Design and optimization of 2,3-dihydrobenzo[b][1,4]dioxine propanoic acids as novel GPR40 agonists with improved pharmacokinetic and safety profiles” (Bioorg Med Chem, 2018).

In one data set the test system is Rattus norvegicus. Nature of the data set: Antidiabetic activity in Sprague-Dawley rat assessed as reduction in blood glucose AUC (0 to 60 mins) at 10 to 20 mg/kg, po administered 60 mins prior to glucose challenge by OGTT. The format is functional, organism-based. The gist of the method:
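OGTT in SD rats: compound given orally 60 min before a 3.0 g/kg glucose challenge. Blood glucose followed over time, and AUC0-60min or AUC0-120min calculated versus vehicle group. Mean ± SD, n = 8.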

Data set [1] in a line: Cmax in Sprague-Dawley rat at 3 mg/kg, po by LC-ESI-MS analysis. Type of data set: ADME, organism-based. Set-up: dose 3 mg/kg, route oral. The note with it: in vivo. In short, it runs like this:
(§1)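 SD rats dosed orally (3 or 10 mg/kg) or by intravenous injection (1 mg/kg). Plasma PK parameters derived per route: Cmax, AUC0-t, Tmax, t1/2 and F after oral dosing; CL, AUC0-t, MRT, t1/2 and Vdss after iv dosing. Mean ± SD from three independent experiments (n = 3).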

The nature of data set [2]: AUC (0 to t) in Sprague-Dawley rat at 3 mg/kg, po by LC-ESI-MS analysis. Type of data set: ADME, organism-based. The conditions noted are these: in vivo. In short, it runs like this:
as §1

Data set [3] can be described thus: Tmax in Sprague-Dawley rat at 10 mg/kg, po by LC-ESI-MS analysis. The format is ADME, organism-based. The conditions noted are these: in vivo. The gist of the method: as §1
The nature of data set [4]: Volume of distribution at steady state in Sprague-Dawley rat at 1 mg/kg, iv by LC-ESI-MS analysis. The note with it: in vivo, read-out: Vdss. The format is ADME, organism-based. The gist of the method: as §1
The next data set deals with Hepatocyte. Nature of the data set: Toxicity in sandwich-cultured Sprague-Dawley rat hepatocytes assessed as inhibition of hepatobiliary transport by measuring biliary excretion index at 5 to 40 uM after 15 mins in presence of d8-TCA by LC-MS/MS analysis. The conditions noted are these: 0.25 h. The format is cell-based. The gist of the method:
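Sandwich-cultured rat hepatocytes incubated with compound and d8-TCA in standard (Ca2+-containing) or Ca2+-free buffer. Cellular d8-TCA measured, and the biliary excretion index calculated as the fraction of accumulated bile acid excreted into bile. Mean of three independent experiments.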

Data set [5] concerns the target T1, Free fatty acid receptor 4 (Homo sapiens) (UniProt Q5NUL3).
T1 sequence (whole entry): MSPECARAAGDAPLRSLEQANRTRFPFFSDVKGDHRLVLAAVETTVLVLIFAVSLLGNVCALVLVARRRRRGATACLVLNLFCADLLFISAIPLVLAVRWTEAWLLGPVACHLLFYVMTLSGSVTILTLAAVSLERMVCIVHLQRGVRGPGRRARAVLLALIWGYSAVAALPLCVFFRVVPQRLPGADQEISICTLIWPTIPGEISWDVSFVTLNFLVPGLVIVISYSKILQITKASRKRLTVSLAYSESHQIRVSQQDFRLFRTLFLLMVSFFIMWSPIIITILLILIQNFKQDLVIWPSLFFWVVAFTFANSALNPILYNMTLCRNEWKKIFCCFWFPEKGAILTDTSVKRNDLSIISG
Nature of the data set: Agonist activity at GPR120 (unknown origin) up to 100 uM. Type of data set: functional.

For data set [6], the target named is T2, Glucose-dependent insulinotropic receptor (Homo sapiens, UniProt Q8TDV5).
T2 sequence (Q8TDV5 whole entry): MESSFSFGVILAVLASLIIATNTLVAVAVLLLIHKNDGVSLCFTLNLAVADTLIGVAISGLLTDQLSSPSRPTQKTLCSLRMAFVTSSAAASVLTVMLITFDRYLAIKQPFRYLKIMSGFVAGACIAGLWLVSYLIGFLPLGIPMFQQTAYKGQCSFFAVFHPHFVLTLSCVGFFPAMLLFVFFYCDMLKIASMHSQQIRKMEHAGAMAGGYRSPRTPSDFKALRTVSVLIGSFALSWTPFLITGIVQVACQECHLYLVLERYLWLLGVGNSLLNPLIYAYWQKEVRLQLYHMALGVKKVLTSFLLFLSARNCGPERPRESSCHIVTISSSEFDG
Nature of the data set: Agonist activity at GPR119 (unknown origin). The format is functional.

Data set [7] concerns the target T3, Solute carrier organic anion transporter family member 1B1 (Homo sapiens, UniProt Q9Y6L6).
T3 sequence (Q9Y6L6 whole entry): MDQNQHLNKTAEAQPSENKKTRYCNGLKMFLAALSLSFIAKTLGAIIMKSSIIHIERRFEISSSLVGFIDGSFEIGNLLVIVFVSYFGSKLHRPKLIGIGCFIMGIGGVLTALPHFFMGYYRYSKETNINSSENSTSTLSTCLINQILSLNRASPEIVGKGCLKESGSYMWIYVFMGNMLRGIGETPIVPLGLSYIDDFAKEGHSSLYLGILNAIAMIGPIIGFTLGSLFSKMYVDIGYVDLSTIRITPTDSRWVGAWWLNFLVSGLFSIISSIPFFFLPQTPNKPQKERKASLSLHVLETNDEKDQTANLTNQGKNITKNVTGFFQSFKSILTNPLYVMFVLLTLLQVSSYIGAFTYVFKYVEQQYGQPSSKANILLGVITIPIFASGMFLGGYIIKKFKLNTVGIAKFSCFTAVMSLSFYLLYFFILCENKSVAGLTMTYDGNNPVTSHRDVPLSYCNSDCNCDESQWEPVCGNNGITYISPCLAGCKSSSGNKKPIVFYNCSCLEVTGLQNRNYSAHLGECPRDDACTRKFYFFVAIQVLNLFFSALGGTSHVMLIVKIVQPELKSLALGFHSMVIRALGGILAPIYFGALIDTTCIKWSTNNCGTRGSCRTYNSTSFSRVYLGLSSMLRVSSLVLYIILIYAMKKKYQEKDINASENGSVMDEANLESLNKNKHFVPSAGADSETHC
Nature of the data set: Inhibition of human OATP1BA.

For data set [8], the target named is Voltage-gated inwardly rectifying potassium channel KCNH2 (Homo sapiens, UniProt Q12809). The data set can be described thus: Inhibition of human ERG by patch-clamp assay. In short, it runs like this: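 hERG K+ channel inhibition measured by patch clamp to give IC50.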
Sequence of Voltage-gated inwardly rectifying potassium channel KCNH2 (Q12809 whole entry): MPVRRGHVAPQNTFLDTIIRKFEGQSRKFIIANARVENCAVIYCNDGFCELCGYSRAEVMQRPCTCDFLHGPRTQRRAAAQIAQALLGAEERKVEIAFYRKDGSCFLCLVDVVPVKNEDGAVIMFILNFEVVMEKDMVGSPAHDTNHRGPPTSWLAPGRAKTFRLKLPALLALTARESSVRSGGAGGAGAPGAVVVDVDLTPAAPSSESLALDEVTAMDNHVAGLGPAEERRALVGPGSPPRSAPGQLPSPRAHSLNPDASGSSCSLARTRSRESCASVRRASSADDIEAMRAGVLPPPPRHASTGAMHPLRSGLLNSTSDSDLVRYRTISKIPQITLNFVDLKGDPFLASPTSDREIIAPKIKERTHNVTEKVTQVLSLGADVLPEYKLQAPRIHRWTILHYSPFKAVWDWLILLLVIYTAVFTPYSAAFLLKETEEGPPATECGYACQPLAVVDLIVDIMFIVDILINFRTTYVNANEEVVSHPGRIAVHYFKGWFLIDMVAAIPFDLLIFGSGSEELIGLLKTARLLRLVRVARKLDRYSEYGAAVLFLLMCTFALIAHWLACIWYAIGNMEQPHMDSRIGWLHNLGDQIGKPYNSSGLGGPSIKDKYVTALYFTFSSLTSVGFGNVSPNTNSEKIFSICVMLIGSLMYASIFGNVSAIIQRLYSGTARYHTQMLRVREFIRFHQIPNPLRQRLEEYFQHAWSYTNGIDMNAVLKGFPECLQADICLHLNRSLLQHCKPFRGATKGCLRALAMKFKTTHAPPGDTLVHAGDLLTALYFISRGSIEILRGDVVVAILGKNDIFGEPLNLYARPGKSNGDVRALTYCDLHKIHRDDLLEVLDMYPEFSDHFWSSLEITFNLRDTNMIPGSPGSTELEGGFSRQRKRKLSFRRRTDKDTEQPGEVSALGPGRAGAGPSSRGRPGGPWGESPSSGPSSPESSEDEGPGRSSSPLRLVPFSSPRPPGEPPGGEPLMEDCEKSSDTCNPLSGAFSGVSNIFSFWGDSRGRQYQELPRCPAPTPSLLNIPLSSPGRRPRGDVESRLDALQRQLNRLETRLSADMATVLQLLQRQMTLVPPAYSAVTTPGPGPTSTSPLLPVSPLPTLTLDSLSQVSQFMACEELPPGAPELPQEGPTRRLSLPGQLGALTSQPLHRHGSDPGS
Another data set has as its target T4, Cytochrome P450 1A2 (Homo sapiens, UniProt P05177).
T4 sequence (P05177 whole entry): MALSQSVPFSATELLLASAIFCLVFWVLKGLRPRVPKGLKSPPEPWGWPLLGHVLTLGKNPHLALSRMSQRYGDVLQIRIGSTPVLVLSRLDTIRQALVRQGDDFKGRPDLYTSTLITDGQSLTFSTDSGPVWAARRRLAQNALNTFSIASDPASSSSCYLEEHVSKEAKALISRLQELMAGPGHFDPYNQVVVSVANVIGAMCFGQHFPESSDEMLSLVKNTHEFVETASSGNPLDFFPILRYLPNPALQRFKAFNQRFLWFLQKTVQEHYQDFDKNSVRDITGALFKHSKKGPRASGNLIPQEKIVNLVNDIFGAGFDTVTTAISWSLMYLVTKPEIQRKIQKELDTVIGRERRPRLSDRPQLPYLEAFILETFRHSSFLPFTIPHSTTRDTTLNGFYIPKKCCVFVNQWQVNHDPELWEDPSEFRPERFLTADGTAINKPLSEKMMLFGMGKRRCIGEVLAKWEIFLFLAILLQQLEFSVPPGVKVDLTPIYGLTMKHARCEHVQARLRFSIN
The data set can be described thus: Inhibition of CYP1A2 (unknown origin). Type of data set: ADME.

The target in the next data set is Cytochrome P450 2D6 (Homo sapiens, UniProt P10635). Nature of the data set: Inhibition of CYP2D6 (unknown origin). Type of data set: ADME.
Sequence of Cytochrome P450 2D6 (P10635 whole entry): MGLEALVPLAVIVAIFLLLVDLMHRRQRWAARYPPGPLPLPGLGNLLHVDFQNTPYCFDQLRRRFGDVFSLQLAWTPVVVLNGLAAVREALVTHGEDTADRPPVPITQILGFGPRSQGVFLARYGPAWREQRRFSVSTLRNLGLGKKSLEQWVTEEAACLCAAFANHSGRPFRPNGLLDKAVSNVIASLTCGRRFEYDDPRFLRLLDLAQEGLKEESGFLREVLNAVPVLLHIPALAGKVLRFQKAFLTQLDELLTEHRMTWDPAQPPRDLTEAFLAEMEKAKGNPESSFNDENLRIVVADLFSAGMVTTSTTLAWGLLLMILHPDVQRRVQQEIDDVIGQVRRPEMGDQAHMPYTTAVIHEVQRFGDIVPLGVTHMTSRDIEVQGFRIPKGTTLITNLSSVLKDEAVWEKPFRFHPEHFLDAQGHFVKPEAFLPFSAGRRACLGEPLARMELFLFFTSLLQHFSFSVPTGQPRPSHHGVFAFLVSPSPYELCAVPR
In the next data set the test system is Salmonella typhimurium. The data set can be described thus: Mutagenicity in Salmonella typhimurium by Ames test. Type of data set: toxicity, organism-based. The note with it: salmonella enterica subsp. enterica serovar typhimurium. In general terms: In the Ames test, an excess of revertant colonies over the control signals mutagenicity.

Calls of active or inactive are those of the source. No cut-off for these calls is given here. Bounds are passed on as bounds.

Regarding `CC#C[C@@H](CC(=O)O)c1ccc(OC[C@H]2COc3ccc(Cl)cc3O2)cc1`, the outcome in the data set with Rattus norvegicus was Active. The same molecule yielded a peak concentration (Cmax) in [1] of 9310 ng/mL. For the same molecule, the AUC(0-t) in data set [2] was 140 µg·h/mL. Further, in data set [3], the Tmax was found to be 4 h. Besides, in data set [4], the Vd worked out at 0.182 L/kg. Further, the Activity entry with Hepatocyte and with Salmonella typhimurium was “Non-Toxic” in each case. Also, in data set [5], the result was inactive. Also, in [6], the concentration giving a half-maximal response (EC50) is over 100 µM. Moreover, the IC50 in data set [7] was over 100 µM; in [8], over 40 µM; at Cytochrome P450 1A2 it was over 100 µM; against Cytochrome P450 2D6, over 100 µM.

Usually Cmax stands for the highest concentration seen after dosing. One may read the AUC(0-t) as exposure summed from dosing to a finite time, without extrapolation to infinity. Read a high AUC(0-t) as high exposure. By Tmax is commonly meant the time at which the peak concentration occurs. One may read the EC50 as the concentration needed to bring the measured effect to its halfway point. Read a high EC50 as lower potency in that assay. For orientation: IC50 means the midpoint of a concentration-inhibition curve. Read a high IC50 as weaker potency.
